High-throughput results (PubChem)
RGS4 pot: RGS4 potentiation or activation; HEK293 M3R/inducible RGS4, carbachol calcium flux Fluo4; stronger effect = lower value; B-score at 10 µM; hit rate 0.92% among 310,000; AID 463111;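 active = B-score of the integrated calcium signal more than 4 SD below the library mean, with starting fluorescence not abnormally high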;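 also: negative B-score means reduced calcium response which marks RGS4 activation or potentiation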
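Also added: carbachol at ECmax as muscarinic agonist stimulus; Assay system: HEK293 cells with stable M3R and inducible RGS4; Timing: overnight RGS4 induction, 30 min dye load 37 °C, 20 min compound RT; Measured by: Fluo4-AM (2 µM) calcium-flux fluorescence, kinetic read.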
RGS4 block: inhibitors of human RGS4; B-score at 10 µM; HEK293 M3R/RGS4 inducible, Fluo-4 calcium flux; stronger effect = higher value; triggered by carbachol at its EC20; hit rate 0.45% among 310,000;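 active = B-score, a plate-corrected calcium signal, over three deviations above library mean, with baseline fluorescence within five deviations of library mean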;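 also: RGS4 expression induced by doxycycline in cells with stable M3 receptor; B-score is computed from the integrated fluorescence ratio over baseline after carbachol; higher B-score means a larger calcium signal and so more RGS4 inhibition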
Target sequence (P49798 whole entry, looked up): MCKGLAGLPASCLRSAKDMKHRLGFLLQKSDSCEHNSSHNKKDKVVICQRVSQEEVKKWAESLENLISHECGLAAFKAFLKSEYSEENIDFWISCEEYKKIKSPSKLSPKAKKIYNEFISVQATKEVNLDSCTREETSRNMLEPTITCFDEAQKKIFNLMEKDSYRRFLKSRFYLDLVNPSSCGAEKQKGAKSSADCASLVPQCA
MrgX1 PAM: human MrgX1 positive allosteric modulation, primary screen; MrgX1-HEK293, Fluo-4 calcium flux, FDSS; stronger effect = higher value; hit rate 0.63% among 310,000; B-score at 10 µM;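 active = plate-corrected calcium response at least 3 library SD above typical, normal starting fluorescence, not activating the receptor alone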;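 also: compound read alongside a low EC10 to EC30 dose of BAM8-22 agonist; peak minus trough fluorescence over baseline measured at the second addition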
Target sequence (Q96LB2 whole entry, looked up): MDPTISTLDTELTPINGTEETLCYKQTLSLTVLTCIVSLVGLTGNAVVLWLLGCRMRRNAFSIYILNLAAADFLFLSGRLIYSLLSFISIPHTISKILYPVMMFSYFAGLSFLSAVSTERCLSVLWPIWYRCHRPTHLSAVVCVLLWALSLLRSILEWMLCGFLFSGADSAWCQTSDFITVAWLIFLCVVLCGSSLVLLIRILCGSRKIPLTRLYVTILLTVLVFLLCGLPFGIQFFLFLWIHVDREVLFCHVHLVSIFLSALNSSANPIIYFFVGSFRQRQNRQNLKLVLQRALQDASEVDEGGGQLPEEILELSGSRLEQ
MrgX1 agonist: activates human MrgX1 receptor signaling | AID 588627 | B-score at 10 µM | hit rate 0.44% among 310,000 | MrgX1-HEK293 cells, Fluo-4 calcium fluorescence, agonist mode; stronger effect = higher value;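 active = calcium response B-score plate-corrected fluorescence ratio at least 3 library SD, with starting fluorescence B-score inside 5 SD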
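Test system: HEK293 cells stably expressing human MrgX1 receptor; Input: fifteen thousand cells per well; Dosing: compound delivered in addition one of three; Schedule: overnight seeding, then 1 h dark dye loading; Technique: Fluo-4 NW calcium fluorescence; Measure: B-scored fluorescence response ratio; Controls: positive and negative controls per plate.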
MrgX1 antag: antagonists of human MrgX1 receptor; MRGX1-HEK293 calcium flux, Fluo-4, BAM8-22 antagonism; stronger effect = lower value; B-score at 10 µM; AID 588676; hit rate 1.3% among 310,000;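 active = calcium-response B-score plate-corrected more than 3 library SD below zero, starting fluorescence within 5 deviations, no agonist response on first addition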;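 also: peak minus trough fluorescence over baseline after final BAM8-22 challenge near maximal dose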
RGS4 inh valid: RGS4 inhibitor validation | HEK293 M3R/RGS4, carbachol calcium Fluo-4 fluorescence; carbachol added at its EC20; 0 = buffer wells, 100 = carbachol control | shares compounds with RGS4 block | hit rate 65% among 1,700 | calcium response, % at 10 µM;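 active = duplicate-averaged calcium response above the buffer-only control mean plus 5 SD of those controls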;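 also: integrated fluorescence ratio F max minus min over baseline F0; higher response in RGS4-induced cells means RGS4 inhibition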
RGS4 uninduced: counter-screen for RGS4 inhibitors: effect in non-induced cells; shares compounds with RGS4 block; hit rate 20% among 1,900; HEK293 M3R non-induced, carbachol calcium Fluo-4; submaximal (EC20) carbachol stimulus; buffer wells 0%, carbachol control wells 100%; activity (percent), % at 10 µM; call rule not given here;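 also: RGS4 induction absent so cells express M3R without RGS4; higher means more calcium signal and flags a non-specific hit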
RGS4 inh ctr2: signal in non-induced cells without carbachol, RGS4 inhibitor counter-screen. HEK293 M3R/RGS4 non-induced, Fluo-4 calcium, no carbachol; normalised: buffer wells 0%, carbachol wells 100%. shares compounds with RGS4 block. calcium response (agonist-mode artifact), % at 10 µM. hit rate 22% among 1,900;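 active = duplicate-averaged calcium rise in uninduced cells above buffer wells' mean plus 5 SD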
* = called active by the depositor; i = inactive; . = not tested or not shown. Hits are enriched below; roughly 3.5% of the tested compounds scored in any of these assays.

SMILES	RGS4 pot	RGS4 block	MrgX1 PAM	MrgX1 agonist	MrgX1 antag	RGS4 inh valid	RGS4 uninduced	RGS4 inh ctr2
CC(=O)Nc1ccc(S(=O)(=O)Nc2cc([N+](=O)[O-])ccc2C)cc1	i	i	i	i	i	.	.	.
O=C(O)COc1ccc(/C=C2/SC(=S)N(Cc3ccccc3)C2=O)cc1	i	i	i	i	i	.	42.0%*	i
COC(=O)CCCC1=CC2=C(c3ccccc3)C(=O)C(C)(OC(=O)C3CCCC3)C(=O)C2=CN1C1CCCCC1 (stereo not given)	i	i	i	i	i	.	.	.
O=C(COC(=O)/C=C/c1cccs1)Nc1nc(-c2cccc(Br)c2)cs1	i	i	i	i	i	i	i	12.0%*
O=C(Nc1nccs1)C1CC(=O)N(c2ccc(F)cc2)C1 (stereo not given)	i	i	i	i	i	.	.	.
CC1(C)CC(=O)C(C(C2=C(O)CC(C)(C)CC2=O)c2ccco2)C(=O)C1 (stereo not given)	i	6.99*	i	i	i	21.5%*	i	i
CCOc1ccc(NC(=O)CSc2nc(=O)n(CCCN3CCOCC3)c3c2CCC3)cc1	i	i	i	i	i	.	.	.
COc1ccc(-c2sc3ccccc3c2C#CCCO)cc1	i	4.87*	i	i	i	9.0%*	i	i
COc1cccc(C(=O)Nc2nc(-c3ccncc3)cs2)c1	i	i	i	i	i	.	.	.
CN(Cc1ccccc1)Cc1c[nH]c2ccccc12	i	i	i	i	i	.	.	.
CC1CCCN(S(=O)(=O)c2ccc(S(=O)(=O)NC(C)c3cccs3)cc2)C1 (stereo not given)	.	.	i	i	i	.	.	.
COC(=O)C1CCN(CC(=O)NC(=O)NC2CCCCC2)CC1	i	i	i	i	i	.	.	.
N#Cc1ccc(/C=C/C(=O)c2cccnc2)cc1	i	18.9*	i	i	i	46.0%*	i	i
COc1ccccc1NC(=O)CSc1nnnn1-c1ccc(C(=O)O)cc1	i	i	i	i	i	.	.	.
CCOC(CCn1ccc(O)c(Cc2ccc(Cl)cc2)c1=O)OCC	i	i	i	i	i	.	.	.
COC(=O)c1cc(=O)n(-c2ccccc2)c(=Nc2ccccc2)s1	i	8.05*	i	i	i	19.0%*	i	i
Cc1ccc(NC(=O)c2nc[nH]c2C(=O)N[C@@H](C)c2ccccc2)cc1	i	5.65*	i	i	i	29.0%*	i	i
O=S(=O)(Nc1nccs1)c1ccc(NCc2cc(Br)cc(Br)c2O)cc1	i	7.78*	i	i	i	6.0%*	44.5%*	i
COc1ccc(NC(=O)CC2C(=O)NCCN2C(=O)Nc2ccc(C(F)(F)F)cc2)cc1 (stereo not given)	i	8.84*	i	i	i	20.5%*	29.0%*	i
COc1ccc(OC)c(/C=C(\C)C(=O)c2c(C)cc(C)[nH]c2=O)c1	i	i	i	i	i	.	.	.
COc1ccc(-c2csc(NC(=O)c3c(OC)cccc3OC)n2)cc1	i	5.5*	i	i	i	15.5%*	30.5%*	i
COC(=O)c1cc(=O)n(Cc2ccco2)c(=Nc2ccc(F)cc2)s1	i	6.07*	i	i	i	15.0%*	44.5%*	i
CC1CC1C(=O)Nc1nc2ccc(S(C)(=O)=O)cc2s1 (stereo not given)	i	6.08*	i	i	i	i	i	i
CCOC(=O)/C(=C\c1cccnc1)C(=O)c1cc(C(C)=O)c(Nc2ccccc2)s1	i	6.36*	i	i	i	42.0%*	i	9.5%*
CCOc1ccc(/C(O)=C2/C(=O)C(=O)N(c3nc(C)c(C)s3)C2c2ccco2)cc1 (stereo not given)	i	i	i	i	i	.	i	i
SMILES	RGS4 pot	RGS4 block	MrgX1 PAM	MrgX1 agonist	MrgX1 antag	RGS4 inh valid	RGS4 uninduced	RGS4 inh ctr2
CCCCC1=CC2=C(c3ccco3)C(=O)C(C)(OC(=O)c3ccc(OC)cc3)C(=O)C2=CN1CCc1ccccn1 (stereo not given)	i	i	i	i	i	.	48.0%*	i
Cc1ccc(N2CCN(C(=O)C3CCC(=O)N(Cc4ccc(Cl)cc4)C3)CC2)c(C)c1 (stereo not given)	i	i	i	i	i	.	.	.
Cc1ccc(Nc2nc(N)nc(CN3CCN(Cc4ccc5c(c4)OCO5)CC3)n2)cc1	i	i	i	i	i	i	i	i
Cc1ccc(/C=C2/N=C(c3ccccc3)NNC2=O)cc1	i	i	i	i	i	.	.	.
COCCNC(=O)c1cn(Cc2c(F)cccc2Cl)nn1	i	i	i	i	i	.	i	i
COc1ccc(/C=C/C(=O)OCC(=O)Nc2ccc3[nH]c(=O)[nH]c3c2)cc1OC	i	i	i	i	i	.	.	.
COc1cccc2cc(C(=O)NCc3ccccc3Cl)c(=O)oc12	i	i	i	i	i	.	.	.
C=CCOc1ccc(Br)cc1/C=N/O	i	i	i	i	i	.	.	.
O=C(Cn1ccccc1=O)NCc1ccc(F)cc1	i	i	i	i	i	.	.	.
O=C(Nc1nc(-c2cccs2)c(-c2ccccc2)s1)c1ccco1	i	13.9*	i	i	i	43.0%*	52.0%*	i
CCOC(=O)/C(C#N)=C/c1cn(CCC(=O)O)nc1-c1ccccc1	i	i	i	i	i	i	i	i
CC(=O)Nc1ccc(NC(=O)C(C)OC(=O)/C(C#N)=C/c2ccc(N(C)C)cc2)cc1 (stereo not given)	i	i	i	i	i	.	.	.
CC(C)Sc1nc2ccccc2n2cnnc12	i	i	i	i	i	.	.	.
CC(=O)SC(C[N+](=O)[O-])c1cn(C(C)=O)c2ccccc12 (stereo not given)	i	15.9*	i	39.1*	i	63.0%*	29.0%*	34.5%*
O=[N+]([O-])c1ccc(N2CCN(Cc3ccc(Br)o3)CC2)cc1	i	i	i	i	i	.	.	.
Cc1cc(C)n(CC(O)Cn2c3ccc(Cl)cc3c3cc(Cl)ccc32)c(=O)n1 (stereo not given)	i	8*	i	i	i	25.0%*	i	i
Oc1c(Cl)cc(Cl)c2c1NCCC2	i	9.33*	.	.	.	64.0%*	i	i
CC(C)(C)NC(=O)CN(C(=O)C(=O)Nc1ccc2c(c1)OCCO2)C(C)(C)C	i	i	i	i	i	.	.	.
